Assays:
[1] = Inhibition of specific binding of [125I]angiotensin II (0.2 nM) to angiotensin II receptor in bovine adrenal cortex; format: tissue-based, Bos taurus
[2] = target: T1, Angiotensin II receptor (Rattus norvegicus) (UniProt P29089+P25095+P35351); assay: Percent inhibition of angiotensin II (0.1 ug/kg iv) -induced pressor response 7 hr after administration of test compounds (1 mg/kg po) in conscious male Sprague-Dawley rats; format: functional, organism-based
Procedure, shortened: (§1)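 Conscious male Sprague-Dawley rats were given the test compound at 1 mg/kg orally. They were then challenged with AII at 0.1 μg/kg iv. The AII-induced pressor response was measured 3 and 7 h after dosing and expressed as percent inhibition.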

[3] = target: T1, Angiotensin II receptor (Rattus norvegicus); assay: Percent inhibition of angiotensin II (0.1 ug/kg iv) -induced pressor response 3h after administration of test compounds (1 mg/kg po) in conscious male Sprague-Dawley rats; format: functional, organism-based; procedure, shortened: as §1
[4] = Bioavailability; format: ADME, organism-based; details: eutheria, in vivo; read-out: BA
[5] = pka value was determined; format: physicochemical
Procedure, shortened: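 pKa of the acidic group was estimated from the corresponding methyl ester. Titration was potentiometric with standardized 0.1 N NaOH in DMSO–H2O (2:3) at 26 °C.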

Rattus norvegicus [6] = assay: Percent inhibition of AII-induced pressor response 7 hr after administration of test compounds (1 mg/kg po) in conscious male Sprague-Dawley rats.
Rattus norvegicus [7] = assay: Percent inhibition of AII (0.1 ug/kg iv) -induced pressor response at 7 hr after administration of test compounds (0.1 mg/kg po) in conscious male Sprague-Dawley rats.; format: functional; details: in the assay text read “3 hr” for “7 hr”
Procedure, shortened: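 In conscious male Sprague-Dawley rats, the oral test dose was 0.1 mg/kg. The pressor response to an AII challenge (0.1 μg/kg iv) was recorded after dosing, and percent inhibition was calculated.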

Rattus norvegicus [8] = assay: Percent inhibition of AII ([…]) -induced pressor response 7 hr after administration of test compounds (1 mg/kg po) in conscious male Sprague-Dawley rats.; format: functional
[9] = Partition coefficient (logP); format: physicochemical; details: octanol/water
Rattus norvegicus [10] = assay: Percent inhibition of AII (0.1 ug/kg iv) -induced pressor response at 3 hr after administration of test compounds (0.1 mg/kg po) in conscious male Sprague-Dawley rats.

SMILES	IC50 [1] [nM]	inhibition [2] [%]	inhibition [3] [%]	further results
CSc1nc2cccc(C(=O)O)c2n1Cc1ccc(-c2ccccc2-c2noc(S)n2)cc1	1000	91	100	–
CCCc1nc2cccc(C(=O)O)c2n1Cc1ccc(-c2ccccc2-c2noc(S)n2)cc1	390	94	96	–
CCCCc1nc2cccc(C(=O)O)c2n1Cc1ccc(-c2ccccc2-c2noc(O)n2)cc1	620	64	68	–
CCOc1nc2cccc(C(=O)OC)c2n1Cc1ccc(-c2ccccc2-c2nn[nH]n2)cc1	66	–	–	–
CSc1nc2cccc(C(=O)O)c2n1Cc1ccc(-c2ccccc2-c2nsc(O)n2)cc1	500	100	100	–
CCCCc1nc(Cl)c(CO)n1Cc1ccc(-c2ccccc2-c2nnn[nH]2)cc1 [LOSARTAN]	150	–	–	–
CCCCc1nc2cccc(C(=O)OC)c2n1Cc1ccc(-c2ccccc2-c2noc(O)n2)cc1	900	–	–	–
CCOc1nc2cccc(C(=O)O)c2n1Cc1ccc(-c2ccccc2-c2nnn[nH]2)cc1	110	–	–	bioavailability [4]: 5%; pKa [5]: 5.3
CCCCc1nc2cccc(C(=O)OC)c2n1Cc1ccc(-c2ccccc2C2=NOS(=O)N2)cc1 (stereo unspecified)	> 1000	–	63	Inhibition (Rattus norvegicus [6]): 22%
CNc1nc2cccc(C(=O)O)c2n1Cc1ccc(-c2ccccc2-c2nsc(O)n2)cc1	540	29	32	–
CCCCc1nc2cccc(C(=O)OC)c2n1Cc1ccc(-c2ccccc2-c2nn[nH]n2)cc1	320	–	–	–
CCc1nc2cccc(C(=O)O)c2n1Cc1ccc(-c2ccccc2-c2nsc(O)n2)cc1	69	100	100	–
CCNc1nc2cccc(C(=O)O)c2n1Cc1ccc(-c2ccccc2-c2nsc(O)n2)cc1	130	71	70	–
CCOc1nc2cccc(C(=O)OC)c2n1Cc1ccc(-c2ccccc2-c2noc(S)n2)cc1	> 1000	93	83	–
CCCOc1nc2cccc(C(=O)O)c2n1Cc1ccc(-c2ccccc2-c2nsc(O)n2)cc1	920	100	83	–
CCCCc1nc2cccc(C(=O)O)c2n1Cc1ccc(-c2ccccc2-c2noc(S)n2)cc1	760	–	82	Inhibition (Rattus norvegicus [7]): 19%
CCSc1nc2cccc(C(=O)O)c2n1Cc1ccc(-c2ccccc2-c2noc(S)n2)cc1	690	100	100	–

SMILES	IC50 [1] [nM]	inhibition [2] [%]	inhibition [3] [%]	further results
CCSc1nc2cccc(C(=O)O)c2n1Cc1ccc(-c2ccccc2-c2nsc(O)n2)cc1	470	100	100	–
Cc1nc2cccc(C(=O)O)c2n1Cc1ccc(-c2ccccc2-c2noc(S)n2)cc1	> 1000	50	57	–
CCCCc1nc2cccc(C(=O)O)c2n1Cc1ccc(-c2ccccc2-c2nsc(O)n2)cc1	720	–	92	Inhibition (Rattus norvegicus [7]): 19%
CCCSc1nc2cccc(C(=O)O)c2n1Cc1ccc(-c2ccccc2-c2nsc(O)n2)cc1	> 1000	100	100	–
CCCCc1nc2cccc(C(=O)OC)c2n1Cc1ccc(-c2ccccc2-c2nsc(O)n2)cc1	> 1000	–	87	Inhibition (Rattus norvegicus [7]): 10%
CCOc1nc2cccc(C(=O)OC)c2n1Cc1ccc(-c2ccccc2-c2noc(O)n2)cc1	440	100	100	–
CCOc1nc2cccc(C(=O)OC)c2n1Cc1ccc(-c2ccccc2C2=NOS(=O)N2)cc1 (stereo unspecified)	460	–	35	Inhibition (Rattus norvegicus [8]): 29%
CCOc1nc2cccc(C(=O)OC)c2n1Cc1ccc(-c2ccccc2-c2nsc(O)n2)cc1	750	100	100	–
Cc1nc2cccc(C(=O)O)c2n1Cc1ccc(-c2ccccc2-c2nsc(O)n2)cc1	970	71	80	–
CCc1nc2cccc(C(=O)O)c2n1Cc1ccc(-c2ccccc2-c2noc(S)n2)cc1	340	89	91	–
CCCSc1nc2cccc(C(=O)O)c2n1Cc1ccc(-c2ccccc2-c2noc(S)n2)cc1	> 1000	100	100	–
CCOc1nc2cccc(C(=O)O)c2n1Cc1ccc(-c2ccccc2-c2nsc(O)n2)cc1	250	–	100	bioavailability [4]: 51%; logP [9]: 1.58; pKa [5]: 6.6; Inhibition (Rattus norvegicus [7]): 100%
CCCCc1nc2cccc(C(=O)OC)c2n1Cc1ccc(-c2ccccc2-c2noc(S)n2)cc1	> 1000	–	84	Inhibition (Rattus norvegicus [10]): 7%
CCOc1nc2cccc(C(=O)O)c2n1Cc1ccc(-c2ccccc2-c2noc(=O)[nH]2)cc1 [AZILSARTAN]	420	–	100	bioavailability [4]: 20%; pKa [5]: 6.1; Inhibition (Rattus norvegicus [10]): 75%
CCCc1nc2cccc(C(=O)O)c2n1Cc1ccc(-c2ccccc2-c2nsc(O)n2)cc1	360	100	100	–
COc1nc2cccc(C(=O)O)c2n1Cc1ccc(-c2ccccc2-c2nsc(O)n2)cc1	–	91	88	–
CCCCc1nc2cccc(C(=O)O)c2n1Cc1ccc(-c2ccccc2-c2nn[nH]n2)cc1	550	–	–	–
